Active and inactive are the calls of the source. The calls are words filed in the database; no cut-off is given here.
Experiments:
[1] = test system: Plasma; assay: Free plasma concentration in rhesus monkey at 0.3 mg/kg, iv measured 90 mins post dose by LC/MS method; type: ADME, organism-based, Macaca mulatta; details: in vivo, 1.5 h
Method in brief: (§1)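 Anesthetized rhesus monkeys dosed i.v.; plasma drug concentration measured 90 min postdose. Free (unbound) concentration calculated from total plasma level using the free fraction determined in rhesus plasma.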

[2] = test system: Rhesus monkey; assay: Decrease in aldosterone level in iv dosed rhesus monkey plasma by LC/MS method; type: functional, organism-based; details: Macaca mulatta
Method in brief: (§2)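 Plasma aldosterone and 11-deoxycortisol quantified by LC–MS at time points up to 180 min postdose; AUCs over that period calculated and compared with baseline.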

[3] = test system: Plasma; assay: Free plasma concentration in rhesus monkey at 1 mg/kg, iv measured 90 mins post dose by LC/MS method; type: ADME, organism-based, Macaca mulatta; details: in vivo, 1.5 h; method in brief: as §1
[4] = Lipophilicity, log D of the compound by HPLC; type: physicochemical
Method in brief: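 Lipophilicity determined experimentally by HPLC.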

[5] = Oral bioavailability in Sprague-Dawley rat at 2 mg/kg administered through gavage; type: ADME, organism-based; details: in vivo
[6] = molecular target: T1, Cytochrome P450 11B2, mitochondrial (Rattus norvegicus, UniProt P30099); assay: Inhibition of rat CYP11B2 expressed in V79 cells assessed as aldosterone level after 3 hrs by HTRF assay in presence of 500 nM 11-deoxycorticosterone; type: cell-based; details: v79, 3 h
T1 sequence (P30099 whole entry): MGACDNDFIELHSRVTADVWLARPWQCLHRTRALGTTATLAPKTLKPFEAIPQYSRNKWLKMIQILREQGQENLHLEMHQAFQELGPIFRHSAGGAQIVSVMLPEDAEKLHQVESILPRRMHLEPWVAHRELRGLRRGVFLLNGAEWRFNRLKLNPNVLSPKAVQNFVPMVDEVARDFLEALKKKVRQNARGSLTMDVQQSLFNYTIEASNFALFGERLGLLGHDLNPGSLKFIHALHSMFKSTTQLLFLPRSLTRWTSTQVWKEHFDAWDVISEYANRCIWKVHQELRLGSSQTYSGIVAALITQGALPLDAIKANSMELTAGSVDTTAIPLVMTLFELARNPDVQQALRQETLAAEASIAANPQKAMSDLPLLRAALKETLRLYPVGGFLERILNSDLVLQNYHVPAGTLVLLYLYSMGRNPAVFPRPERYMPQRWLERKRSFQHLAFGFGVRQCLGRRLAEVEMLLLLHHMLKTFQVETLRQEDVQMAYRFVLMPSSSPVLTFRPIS

[7] = Plasma clearance in Sprague-Dawley rat at 2 mg/kg, po administered through gavage by LC/MS/MS method; type: ADME, organism-based
[8] = test system: Rhesus monkey; assay: Effect on 11-deoxycortisol level in rhesus monkey plasma upto 1 mg/kg, iv by LC/MS method; type: functional, organism-based; details: Macaca mulatta; method in brief: as §2
[9] = Oral bioavailability in rhesus monkey at 2 mg/kg administered through gavage; type: ADME, organism-based, Macaca mulatta; details: in vivo
[10] = test system: Rhesus monkey; assay: Dose normalized AUC in rhesus monkey at 2 mg/kg administered through gavage; type: ADME, organism-based, Macaca mulatta; details: in vivo, po
[11] = Half life in rhesus monkey at 2 mg/kg administered through gavage; type: ADME, organism-based, Macaca mulatta; details: in vivo, po
[12] = Intrinsic clearance in rhesus monkey liver microsomes by LC/MS method; type: ADME, Macaca mulatta
[13] = Inhibition of rhesus monkey CYP11B2 expressed in V79 cells assessed as aldosterone level after 3 hrs by HTRF assay in presence of 125 nM 11-deoxycorticosterone; type: cell-based; details: Macaca mulatta, V79, 3 h
[14] = Half life in Sprague-Dawley rat at 2 mg/kg, po administered through gavage by LC/MS/MS method; type: ADME, organism-based; details: in vivo

- Cp(f) [1]: 73 nM
- Cp(f) [3]: 279 nM
- logD [4]: 1.2
- bioavailability [5]: 87%
- inhibition (INH) [6]: Active
- CL/F [7]: 21 mL/min/kg
- bioavailability [9]: 100%
- AUC [10]: 16.26 µM·kg·h/mg
- half-life [11]: 7.8 h
- CLint scaled [12]: < 20 mL/min/kg
- IC50 [13]: 12 nM
- half-life [14]: 1.2 h
SMILES: Cc1nnc2n1-c1ccc(-c3cncc([C@](C)(O)C(F)(F)F)c3)cc1CC2
- inhibition [2]: Dose-dependent effect
- Activity [8]: inactive
